Assay results published in ChEMBL document CHEMBL4196059, “Design, synthesis, and biological evaluation of stable β6.3-Helices: Discovery of non-hemolytic antibacterial peptides” (Eur J Med Chem, 2018).
The source made the active and inactive calls. The calls are words filed in the database; no cut-off is given here.

What was measured:
[1] = Hemolytic activity against human RBC at 0.39 uM after 1 hr by Drabkin's assay relative to control; type: ADME, cell-based, Erythrocyte; settings: human red blood cells (erythrocytes), read-out: Activity
[2] = tested on: Staphylococcus aureus; test: Growth inhibition of methicillin-resistant Staphylococcus aureus ATCC 43300 at 32 ug/ml after 18 hrs; type: functional; settings: ATCC 43300, 18 h, read-out: GI
Method in brief: (§1)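 Mid-log cultures in cation-adjusted Mueller Hinton broth were added at 5×10^5 CFU/mL to wells at a final compound concentration of 32 μg/mL. Plates stood at 37 °C for 18 h. Growth was read by OD600, and % inhibition was computed against media-only and untreated-bacteria controls.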

[3] = tested on: Klebsiella pneumoniae; test: Growth inhibition of multidrug-resistant Klebsiella pneumoniae ATCC 700603 at 32 ug/ml after 18 hrs; type: functional; settings: ATCC 700603, 18 h, read-out: GI; method in brief: as §1
[4] = tested on: Acinetobacter baumannii; test: Growth inhibition of Acinetobacter baumannii ATCC 19606 at 32 ug/ml after 18 hrs; type: functional; settings: ATCC 19606 = CIP 70.34 = JCM 6841, 18 h, read-out: GI
Method in brief: (§2)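 Mid-log cultures were prepared as above and seeded at 5×10^5 CFU/mL with compound at a final 32 μg/mL, then held static at 37 °C for 18 h. Growth was read as OD600. Percent inhibition was calculated against media-only and bacteria-only controls on the same plate.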

[5] = tested on: Cryptococcus neoformans; test: Growth inhibition of Cryptococcus neoformans H99 ATCC 208821 at 32 ug/ml after 24 hrs by resazurin dye-based microspectrophotometric assay; type: functional; settings: var. grubii H99 ATCC 208821, 24 h, read-out: GI
Method in brief: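 Yeasts were grown 3 days on YPD agar at 30 °C, suspended from five colonies and diluted in YNB broth to a final 2.5×10^3 CFU/mL. Compound at a final 32 μg/mL; incubated 24 h at 35 °C without shaking. C. albicans was read at OD530. C. neoformans was read as OD600–570 after resazurin (0.001% final) and a further 2 h at 35 °C. Fluconazole was the standard.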

[6] = tested on: Pseudomonas aeruginosa; test: Growth inhibition of Pseudomonas aeruginosa ATCC 27853 at 32 ug/ml after 18 hrs; type: functional; settings: ATCC 27853, 18 h, read-out: GI; method in brief: as §2
[7] = tested on: Escherichia coli; test: Growth inhibition of Escherichia coli ATCC 25922 at 32 ug/ml after 18 hrs; type: functional; settings: ATCC 25922, 18 h, read-out: GI; method in brief: as §2
[8] = Hemolytic activity against human RBC at 1.56 uM after 1 hr by Drabkin's assay relative to control; type: ADME, cell-based, Erythrocyte; settings: human red blood cells (erythrocytes), read-out: Activity
[9] = Hemolytic activity against human RBC at 6.25 uM after 1 hr by Drabkin's assay relative to control; type: ADME, cell-based, Erythrocyte; settings: human red blood cells (erythrocytes), read-out: Activity
[10] = Hemolytic activity against human RBC at 0.78 uM after 1 hr by Drabkin's assay relative to control; type: ADME, cell-based, Erythrocyte; settings: human red blood cells (erythrocytes), read-out: Activity
[11] = tested on: Candida albicans; test: Growth inhibition of Candida albicans ATCC 90028 at 32 ug/ml after 24 hrs by OD530 light-scattering microspectrophotometric method; settings: ATCC 90028, 24 h, read-out: GI
[12] = tested on: Erythrocyte; test: Hemolytic activity against human RBC after 1 hr by Drabkin's assay; type: ADME, cell-based
[13] = Hemolytic activity against human RBC at 25 uM after 1 hr by Drabkin's assay relative to control; type: ADME, cell-based, Erythrocyte; settings: human red blood cells (erythrocytes), read-out: Activity
[14] = Hemolytic activity against human RBC at 12.5 uM after 1 hr by Drabkin's assay relative to control; type: ADME, cell-based, Erythrocyte; settings: human red blood cells (erythrocytes), read-out: Activity
[15] = Hemolytic activity against human RBC at 3.125 uM after 1 hr by Drabkin's assay relative to control; type: ADME, cell-based, Erythrocyte; settings: human red blood cells (erythrocytes), read-out: Activity
[16] = Induction of pore formation in DOPC vesicles at 20 uM after 3 hrs by carboxyfluorescein dye leakage assay; settings: in the assay text read “after 3 mins” for “after 3 hrs”
Method in brief: (§3)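 POPC or DOPC liposomes were hydrated in 10 mM HEPES, 100 mM KCl, pH 7.4, containing 50 mM carboxyfluorescein. Size was checked by dynamic light scattering, and vesicles were used at 2.2×10^10 per mL. Peptide at 20 μM was equilibrated with vesicles for 3 min, and dye leakage was measured.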

[17] = Hemolytic activity against human RBC at 50 uM after 1 hr by Drabkin's assay relative to control; type: ADME, cell-based, Erythrocyte; settings: human red blood cells (erythrocytes), read-out: Activity
[18] = tested on: Lipid bilayer; test: Induction of pore formation in POPC vesicles at 20 uM after 3 hrs by carboxyfluorescein dye leakage assay; settings: in the assay text read “after 3 mins” for “after 3 hrs”; method in brief: as §3
[19] = Hemolytic activity against human RBC at 100 uM after 1 hr by Drabkin's assay relative to control; type: ADME, cell-based, Erythrocyte; settings: human red blood cells (erythrocytes), read-out: Activity
[20] = target: Lipid bilayer; test: Binding affinity to POPC vesicles by surface plasmon resonance spectroscopy
Method in brief: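 SPR on a dextran chip carrying immobilized POPC liposomes, with running buffer of 10 mM HEPES and 100 mM KCl at pH 7.4. Peptides in PBS were flowed at 25 μL/min at 10–1000 μM, with reference-subtracted response units. KD and Rmax were fitted from maximum response versus concentration. Regeneration used 20 mM CHAPS followed by fresh liposomes.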

SMILES	hemolysis at 1 h, 0.39 µM [1] [%]	inhibition of growth at 32 µg/mL [2] [%]	inhibition of growth at 32 µg/mL [3] [%]	inhibition of growth at 32 µg/mL [4] [%]	inhibition of growth at 32 µg/mL [5] [%]	inhibition of growth at 32 µg/mL [6] [%]	inhibition of growth at 32 µg/mL [7] [%]	hemolysis at 1 h, 1.56 µM [8] [%]	hemolysis at 1 h, 6.25 µM [9] [%]	hemolysis at 1 h, 0.78 µM [10] [%]	inhibition of growth at 32 µg/mL [11] [%]	Activity [12]	hemolysis at 1 h, 25 µM [13] [%]	hemolysis at 1 h, 12.5 µM [14] [%]	hemolysis at 1 h, 3.125 µM [15] [%]	Activity [16]	hemolysis at 1 h, 50 µM [17] [%]	Activity [18]	hemolysis at 1 h, 100 µM [19] [%]	other results
O=CN1CCCN1C(=O)N1CCC[C@H]1C(=O)N1CCCN1C(=O)N1CCC[C@H]1C(=O)N1CCCN1C(=O)N1CCC[C@H]1C(=O)N1CCCN1C(=O)N1CCC[C@H]1C(=O)N1CCCN1C(=O)N1CCC[C@H]1C(=O)N1CCCN1C(=O)N1CCC[C@H]1C(=O)N1CCCN1C(=O)N1CCC[C@H]1C(=O)N1CCCN1C(=O)N1CCC[C@H]1C(=O)NCCO	-0.11	16.5	3.23	12.3	-8.24	-4.91	3.23	-0.17	-0.17	0.08	5.4	Dose-dependent effect	-0.23	-0.23	0.02	inactive	-0.17			
O=CN1CCCN1C(=O)N1CCC[C@H]1C(=O)N1CCCN1C(=O)N1CCC[C@H]1C(=O)N1CCCN1C(=O)N1CCC[C@H]1C(=O)N1CCCN1C(=O)N1CCC[C@H]1C(=O)N1CCCN1C(=O)N1CCC[C@H]1C(=O)N1CCCN1C(=O)N1CCC[C@H]1C(=O)NCCO	-0.12	1.36	0.72	3.07	-11.1	-12.5	0.72	-0.12	-0.181	-0.16	5.12	Dose-dependent effect	0.271	-0.452	-0.55		-0.49	inactive	-0.55	
CC(C)(C)OC(=O)[C@@H]1CCCN1C(=O)N1CCCN1C(=O)[C@@H]1CCCN1C(=O)N1CCCN1C(=O)[C@@H]1CCCN1C(=O)N1CCCN1C(=O)[C@@H]1CCCN1C(=O)N1CCCN1C(=O)OCc1ccccc1	0.08	13.6	-3.42	30.2	-0.865	-8.9	-3.42	0.361	0.09	0	4.13	Dose-dependent effect	0	-0.09	0.181		-0.09	inactive	0	
CC(C)(C)OC(=O)[C@@H]1CCCN1C(=O)N1CCCN1C(=O)[C@@H]1CCCN1C(=O)N1CCCN1C(=O)[C@@H]1CCCN1C(=O)N1CCCN1C(=O)[C@@H]1CCCN1C(=O)N1CCCN1C(=O)[C@@H]1CCCN1C(=O)N1CCCN1C(=O)[C@@H]1CCCN1C(=O)N1CCCN1C(=O)[C@@H]1CCCN1C(=O)N1CCCN1C(=O)[C@@H]1CCCN1C(=O)N1CCCN1C(=O)[C@@H]1CCCN1C(=O)N1CCCN1C(=O)[C@@H]1CCCN1C(=O)N1CCCN1C(=O)[C@@H]1CCCN1C(=O)N1CCCN1C(=O)[C@@H]1CCCN1C(=O)N1CCCN1C(=O)[C@@H]1CCCN1C(=O)N1CCCN1C(=O)[C@@H]1CCCN1C(=O)N1CCCN1C(=O)[C@@H]1CCCN1C(=O)N1CCCN1C(=O)[C@@H]1CCCN1C(=O)N1CCCN1C(=O)OCc1ccccc1	-0.24	25.3	8.57	-19	-1.18	-0.85	8.57	-0.16	-0.24	-0.2	4.41	Dose-dependent effect	-0.49	-0.33	-0.33	inactive	-0.55			
CC(=O)N1CCCN1C(=O)N1CCC[C@H]1C(=O)N1CCCN1C(=O)N1CCC[C@H]1C(=O)N1CCCN1C(=O)N1CCC[C@H]1C(=O)N1CCCN1C(=O)N1CCC[C@H]1C(=O)N1CCCN1C(=O)N1CCC[C@H]1C(=O)N1CCCN1C(=O)N1CCC[C@H]1C(=O)N1CCCN1C(=O)N1CCC[C@H]1C(=O)N1CCCN1C(=O)N1CCC[C@H]1C(=O)NCCO		16.5	10.7	6.55	-0.86	-0.44	10.7	-0.12	0.08	-0.16	2.45	Dose-dependent effect	0	-0.33	-0.12	inactive	-0.57			Kd [20]: 610 µM; Rmax [20]: 460
O=C(O)[C@@H]1CCCN1C(=O)N1CCCN1C(=O)[C@@H]1CCCN1C(=O)N1CCCN1C(=O)[C@@H]1CCCN1C(=O)N1CCCN1C(=O)[C@@H]1CCCN1C(=O)N1CCCN1C(=O)[C@@H]1CCCN1C(=O)N1CCCN1C(=O)[C@@H]1CCCN1C(=O)N1CCCN1C(=O)[C@@H]1CCCN1C(=O)N1CCCN1C(=O)[C@@H]1CCCN1C(=O)N1CCCN1C(=O)OCc1ccccc1	-0.271	1.14	4.92	4.46	-1.86	-9.17	4.92	-0.452	-0.09	-0.181	2.73	Dose-dependent effect	-0.181	0.181	0.271		-0.361	inactive	-0.271	
O=C(O)[C@@H]1CCCN1C(=O)N1CCCN1C(=O)[C@@H]1CCCN1C(=O)N1CCCN1C(=O)[C@@H]1CCCN1C(=O)N1CCCN1C(=O)[C@@H]1CCCN1C(=O)N1CCCN1C(=O)OCc1ccccc1	0.09	27	4.23	14	-5.78	-6.53	4.23	0.542	0.452	0.09	3.59	Dose-dependent effect	-0.361	0.09	0.452		0.09	inactive	0.542	
